# Screening results deposited in PubChem BioAssay by Johns Hopkins Ion Channel Center.
# Only some compounds are listed: those with a hit (about 2.9% of all), similar ones and a draw of the others.
# TRPC4 inh: inhibitors of mouse TRPC4 channel, primary screen, Fluo4 calcium, HEK293 TRPC4beta/mu-opioid cells. Short transient receptor potential channel 4 (Mus musculus), Q9QUQ5. DAMGO-evoked Fluo4 calcium flux; hits give low values. B-score at 10 µM. 0.39% of 300,000 active;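 active means B-score over 3 SD under the library average, no early fluorescence shift, positive overall ratio signal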
#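 test system = HEK293 cells with stable TRPC4beta plus mu-opioid receptor expression | detection = Fluo4 Ca2+ flux fluorescence | read-out = integrated fluorescence ratio relative to baseline, converted to per-well B score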
# Kir21 inh: inhibitors of mouse Kir2.1 inward-rectifier potassium channel | HEK293-Kir2.1, FluxOR thallium flux fluorescence; hits give low values | B-score at 10 µM | 0.85% of 310,000 active;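 active means fluorescence ratio B-score at or below minus 3 SD of library scores, with starting-brightness B-score within 2 SD, cut at about -4.2 in these data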;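 further: channel flux triggered by added potassium and thallium sulfate stimulus; B-score of peak minus minimum fluorescence over baseline after thallium stimulus; more negative B-score means stronger Kir2.1 block with less thallium influx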
# TRPC6 act: mouse TRPC6 channel activators, primary screen, cell-based, HEK293, membrane potential dye; Short transient receptor potential channel 6 (Mus musculus), Q61143; HEK293-TRPC6 membrane potential dye fluorescence; hits give high values; B-score at 10 µM; 0.13% of 310,000 active;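 active means B-score of the integrated fluorescence ratio above library mean plus 3 SD, and starting fluorescence ratio within library mean plus 5 SD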;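 further: higher score means more depolarization so channel activation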
# Target sequence (Q61143 whole entry, looked up): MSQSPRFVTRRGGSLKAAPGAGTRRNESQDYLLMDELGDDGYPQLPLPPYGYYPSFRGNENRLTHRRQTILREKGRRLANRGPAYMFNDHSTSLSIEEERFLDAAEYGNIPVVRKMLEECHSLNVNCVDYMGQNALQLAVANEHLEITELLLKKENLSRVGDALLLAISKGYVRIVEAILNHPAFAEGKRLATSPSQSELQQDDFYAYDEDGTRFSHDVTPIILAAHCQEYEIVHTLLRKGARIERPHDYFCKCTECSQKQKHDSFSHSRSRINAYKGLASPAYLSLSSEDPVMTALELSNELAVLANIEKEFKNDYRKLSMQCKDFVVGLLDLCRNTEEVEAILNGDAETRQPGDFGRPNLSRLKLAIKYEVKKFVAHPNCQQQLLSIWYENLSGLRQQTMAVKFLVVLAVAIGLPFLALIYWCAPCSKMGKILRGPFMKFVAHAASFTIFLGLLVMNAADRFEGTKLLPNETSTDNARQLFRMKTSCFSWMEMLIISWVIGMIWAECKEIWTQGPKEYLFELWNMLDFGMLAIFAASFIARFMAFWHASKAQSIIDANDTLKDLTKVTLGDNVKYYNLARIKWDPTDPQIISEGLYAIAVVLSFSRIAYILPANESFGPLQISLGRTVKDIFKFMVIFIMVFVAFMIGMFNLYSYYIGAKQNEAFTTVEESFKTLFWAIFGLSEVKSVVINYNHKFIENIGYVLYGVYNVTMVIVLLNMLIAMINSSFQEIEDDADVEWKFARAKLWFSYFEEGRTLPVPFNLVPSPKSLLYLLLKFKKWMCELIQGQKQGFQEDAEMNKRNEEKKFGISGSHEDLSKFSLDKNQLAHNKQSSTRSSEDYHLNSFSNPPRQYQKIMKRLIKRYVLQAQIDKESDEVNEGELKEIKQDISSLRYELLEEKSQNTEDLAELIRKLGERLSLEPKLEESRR
# TRPC4 act: activators of mouse TRPC4 channel, primary screen, Fluo4 calcium, HEK293 TRPC4beta/mu-opioid cells | Short transient receptor potential channel 4 (Mus musculus), Q9QUQ5 | 0.49% of 310,000 active | B-score at 10 µM | Fluo4 calcium fluorescence; hits give high values;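 active means B-score above 5 SD of library B-scores, and initial fluorescence ratio not above library mean plus 5 SD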;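 further: positive B-score marks a calcium rise read as TRPC4 activation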
#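 Test system: HEK293 cells stably co-expressing mouse TRPC4beta and mu-opioid receptor | Schedule: Fluo4 dye loading 45 min at room temperature, 110 s recording | Measured by: Kinetic Fluo4 calcium fluorescence, 5 s baseline at 1 Hz | Evaluation: B score of integrated ratio | Controls: Buffer (low) and maximal DAMGO (high)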
# TRPC4 PAM: positive allosteric modulators of TRPC4, primary screen, cell-based, mouse TRPC4beta, HEK293 mu-opioid, Fluo-4 calcium. Short transient receptor potential channel 4 (Mus musculus), Q9QUQ5. 0.42% of 310,000 active. DAMGO EC20, Fluo-4 Ca2+ flux; hits give high values. B-score at 10 µM. AID 2227, 2009;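 active means B-score of calcium response area above 5 SD of library B-scores, with initial fluorescence ratio within 5 SD of library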;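 further: B-score of integrated fluorescence ratio over time as area under calcium response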
# TRPC6 inh: mouse TRPC6 channel inhibitors, primary screen, cell-based, HEK293, membrane potential dye; Short transient receptor potential channel 6 (Mus musculus), Q61143; ACh-evoked depolarization; hits give low values; B-score at 10 µM; 1.1% of 310,000 active;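 active means B-score under library mean minus 3 SD, initial fluorescence not abnormally high, positive integrated signal ratio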;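 further: B-score derived from integrated fluorescence ratio over the kinetic read; more negative B-score means stronger inhibition of depolarization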
# TRPC4 spec 2: second check of whether TRPC6 inhibitors also affect mouse TRPC4; 42% of 920 active; inhibition, % at 10 µM; shares compounds with TRPC6 inh; HEK293 TRPC4/MOR, membrane potential dye fluorescence; channel activated by saturating DAMGO dose;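 active means compounds whose fluorescence signal differed from control wells by over 3 SD, either direction, in both duplicate plates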
# TRPC4 spec: mouse TRPC4 modulation by TRPC6 hits, confirmation, selectivity assay for TRPC6 inhibitor project, cell-based, HEK293 TRPC4/mu-opioid, membrane potential dye; shares compounds with TRPC6 inh; membrane potential fluorescence; activity change, negative = inhibition, % at 10 µM; 61% of 920 active;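 active means rise or fall in signal beyond 3 SD of buffer-only wells in both replicate plates, either sign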;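 further: integrated kinetic ratio of fluorescence range over baseline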
# HEK293 counter 2: nonspecific membrane potential effects, parental HEK293, confirmation, counter-screen for TRPC6 inhibitor project, cell-based, second counter screen. parental HEK293 membrane potential dye fluorescence; maximal acetylcholine challenge after compound addition. signal change vs control, % at 10 µM. AID 2779, 2010. 31% of 920 active. shares compounds with TRPC6 inh;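 active means membrane potential signal moving either way by over 3 SD of the maximum-effect control, in both duplicate plates, meaning non-specific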
# HEK293 counter: membrane potential modulation in parental HEK293, confirmation, counter-screen for TRPC6 inhibitor project, cell-based; membrane potential signal change, % at 10 µM; 60% of 920 active; shares compounds with TRPC6 inh; parental HEK293 membrane potential dye fluorescence; AID 2780, 2010;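 active means membrane potential signal shifting up or down by more than 3 SD of buffer-only wells, on both duplicate plates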
# TRPC6 inh conf: mouse TRPC6 channel inhibitors, confirmation, HEK293 cells, membrane potential dye, duplicate; shares compounds with TRPC6 inh; ACh-evoked depolarization; inhibition, % at 10 µM; 43% of 3,300 active; AID 488960, 2010;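 active means fluorescence ratio falls more than 5 SD below the full-stimulation control mean, in both duplicate runs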;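 further: integrated fluorescence ratio of peak minus minimum over baseline after agonist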
# TRPC6 act conf: mouse TRPC6 channel activators, confirmation, HEK293 cells, membrane potential dye, duplicate; shares compounds with TRPC6 inh; HEK293-TRPC6 membrane potential dye fluorescence, FDSS; activation, % at 10 µM; 11% of 2,800 active;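 active means ratio signal rise beyond 5 SD above unstimulated control wells' mean, seen in both duplicate runs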;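 further: plate controls were buffer EC0 wells for no effect and acetylcholine ECmax response for full effect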
# * = called active by the depositor; i = inactive; · = not tested or not shown.
SMILES,TRPC4 inh,Kir21 inh,TRPC6 act,TRPC4 act,TRPC4 PAM,TRPC6 inh,TRPC4 spec 2,TRPC4 spec,HEK293 counter 2,HEK293 counter,TRPC6 inh conf,TRPC6 act conf
COCCNC(=O)c1cc2c(=O)n3cccc(C)c3nc2n(Cc2ccncc2)c1=N,i,1.42,i,i,i,-10.5*,78.0%*,-11.3%*,-118.0%*,-229.5%*,i,i
CCOc1ccc(NC(=O)c2c(NC(=O)CN3CCN(C)CC3)sc3c2CCC3)cc1,i,-1.92,i,i,i,-8.43*,46.0%*,-25.8%*,i,-409.0%*,74.7%*,i
COc1ccc(S(=O)(=O)N2CCOCC2)cc1Br,i,1.59,i,i,i,i,·,·,·,·,·,·
Cc1onc(-c2c(F)cccc2Cl)c1C(=O)NC(=S)Nc1c(C)n(C)n(-c2ccccc2)c1=O,i,0.08,i,i,i,-9.22*,i,i,38.5%*,i,i,i
CCNc1nc(C)nc2c1oc1ccccc12,i,-0.1,i,i,i,i,·,·,·,·,·,·
Cc1cccc2sc(N(CCCN(C)C)C(=O)c3ccc(Cl)s3)nc12,i,-5.4*,i,i,i,-6.61*,42.5%*,-14.3%*,i,i,67.3%*,i
O=C(NCc1ccccc1)C1COc2ccccc2O1 (configuration not stated),i,0.19,i,i,i,i,·,·,·,·,·,·
CCCn1c(=N)c(C#N)cc2c(=O)n3cccc(C)c3nc21,i,-0.88,i,i,i,i,·,·,·,·,·,·
